Our source for the yeast fitness values is the RNAGym collection of RNA variant scans (doi:10.1126/science.aae0568).

This sample holds only a part of the variants without activity.

To fix the notation:
B1: tRNA (parent)
chain: GUUCCGUUGGCGUAAUGGUAACGCGUCUCCCUCCUAAGGAGAAGACUGCGGGUUCGAGUCCCGUACGGAACG

In this series the parent is B1. Put plainly: yeast fitness relative to wild type (ratio to wild type); higher = fitter; tRNA-Arg(CCU), competitive growth, 37 C, YPD. The procedure, abridged: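 The tRNA-Arg(CCU) gene variants were made by chemical synthesis with a 3% per-site mutation rate at 69 sites and inserted at the native genomic locus of Saccharomyces cerevisiae. After pooling, the strains were competed in YPD at 37°C for 24 hours in six parallel replicates. Gene amplicons from the start population and each end population were read by 100-nucleotide paired-end sequencing, and Darwinian fitness relative to wild type was taken from genotype frequency changes. Genotypes needed ≥ 100 starting reads, and estimates < 0.5 were set to 0.5.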
For G6A C11A A40G G56C C61G A70U, the yeast fitness is not above 0.5.
As for G25C C46A G58A, the figure is not above 0.5; as for C22G A40G A70U, 0.609; as for U13A U47C, 0.774.
Then C30A A57G, with 0.74; and C30A A45C C46U, with 0.613.
As for C33G A36C, the figure is not above 0.5; as for U19A C27U A45C G63A, 0.729; as for C24A C46U, 1.1.
For the variant C49G U59C, the yeast fitness turned out to be 0.761.
As for C5G U13C A20C U32G C46U, the figure is 0.703; as for A43U C61A A65U, not above 0.5; as for U2A G48C G52C A57C G58A, not above 0.5.
As for U2G G12U, the figure is 1.15; as for G9A C31A A65C, 0.871.
As for C11U A65U A69C, the figure is 0.588.
On to G44A G67A A70G, for which the yeast fitness came out at 0.688.
Turning to C11U A21G C55U, the yeast fitness came to 0.593.
As for U16A C22U U26C U54G, the figure is not above 0.5; as for C5U A20G, 0.904; as for U19C U64G, 0.789.
As for U19C U64A, the yeast fitness worked out at 0.898.
Then C30U C31U, with 1.02; and C46A G68C A69G, with not above 0.5; and U3A U32C, with 1.
Then C11U C24G C33A A40C G50C, with not above 0.5; and U3C G38A C61U, with 0.564.
As for C27G A70G, the figure is 0.718; as for A15C U16A C31G C34U A65U C66G, not above 0.5; as for C11U A21G C24A, 0.529.
As for C11A A21C A37C A40C A69C, the yeast fitness is not above 0.5.
As for G10A U35A G52C C66U, the figure is not above 0.5; as for U2G C30A A36G G39C A57G, 0.709.
Take G23C C49U G52C C60U C61G: the yeast fitness was not above 0.5.
As for G12A G50C U64C, the figure is 0.692; as for U8C U32C G44A A69U, 0.724.
As for C30A A36U G68A, the figure is 0.543; as for C4U G18C, 0.651; as for A36C G58C, 0.618.
Then C4U G39A, with 0.982; and G6A U53A G67U G68A, with not above 0.5.
C30G C61U: the yeast fitness was found to be 0.57.
As for A15G G25A C49U A65U, the figure is 0.58; as for C24A C62G, 0.706; as for G9A G23A C29U A43G G68U, not above 0.5.
Then G6A G38A A40C G56A C60U C61G, with not above 0.5.
For C5U A14G A15U U28A C33G G41C G56A, the yeast fitness is not above 0.5.
As for G12A C27G A43G U64G, the figure is not above 0.5; as for G10C A15G C61A, not above 0.5.
Then G18A G25A C49U C62U, with not above 0.5; and U3C C31U G44A, with 0.721; and G18C C49U, with 0.607.
Take U2A C33A: the yeast fitness is 0.721.
In the case of C49G G56A, the yeast fitness worked out at 0.838.
For C4G C5G C29U G50C U59A, the yeast fitness was not above 0.5.
Then A21G G25C C29A C55G G68C, with not above 0.5; and C30U G58A C61G, with not above 0.5.
Then A43U A70G, with 0.937.
As for A15G C46U A69C, the figure is 0.835.
As for C22U G52C C55U A65U, the yeast fitness was not above 0.5.
As for U3C U26G C33A C61U, the figure is not above 0.5.
As for G51A C61A, the figure is 0.536.
As for C11U C60A, the figure is 0.631; as for A14G C30U C46U G50A, 0.602.
As to U2G C11G A20G C24U U26C C31G, the yeast fitness was not above 0.5.
As for C5A A20U C31G G58A C62U A69C, the figure is not above 0.5; as for A36U G52A G63C, 0.558; as for G10A C49A C61U, not above 0.5.
G9C C29U C55U: the yeast fitness came to 0.572.
Then A42C C62G G67C, with not above 0.5; and U2C G10A C49A A65U, with not above 0.5.
As for U3A U8A C31G A40C G58C C62A G68A, the figure is not above 0.5; as for C5U U28A, 0.864; as for C11U A20U C22A, not above 0.5.
As for C24U U35G A42G G51A, the figure is not above 0.5; as for C5G C11G C30U C31U A57G, 0.8.
For G38A U53C, the yeast fitness is 0.799.
With C5G G17C C46U G68A, the yeast fitness is not above 0.5.
Consider C22A G25C, for which the yeast fitness was 1.05.
Then G23A U35A A65C, with not above 0.5.
Then G9A U54C G56A, with 0.661.
Then G23A C30U C33A G41C A42U, with 0.555; and G9A C30U C33A A36U A43U, with not above 0.5.
Consider G9A C29A G50A, for which the yeast fitness was 0.62.
Then U3G C4A A40U U54C, with not above 0.5; and U3A C5A C33G C34U, with 0.634; and U13A C33A A36U, with 0.544.
Take G17C G25C A37G: the yeast fitness was not above 0.5.
As for U3C C5A C11G A20U G25C U32A, the figure is not above 0.5; as for U19C C22G C24A, 0.72.
Then C24A C49U U59G C62U A70G, with not above 0.5; and C4U C5G U16C C24G A42C, with 0.504; and G10A G18C C24U C30G C62U, with not above 0.5.
Then A14U C60A, with not above 0.5.
For the variant U2A C11A, the yeast fitness amounted to 0.614.
As for C24U C34U C49U C61U, the figure is not above 0.5; as for A37G G56A C62A A70G, not above 0.5; as for C4U A14G A36G C60G C61A, not above 0.5.
As for C22G C24G, the figure is 0.595.
As for G23A C27U C34U A45C A65C, the figure is 0.532; as for A15U A20C G48A A69C, not above 0.5.
G6A U13G C62G: the yeast fitness was not above 0.5.
Then A15G U28C C30U A69U, with 0.633.
As for A40G C46G C60U, the figure is not above 0.5; as for A20G A43G U47G U64G, not above 0.5; as for G38A G63A, 0.897.
Then U26A C49U C60U A69G, with not above 0.5; and U7C C31U A70U, with 0.658; and G10U C27G G39A G67A, with not above 0.5.
A14C G63A: the yeast fitness amounted to 0.803.
As for G6C A45C C55U A69C, the figure is not above 0.5.
G9A C29U C46U: the yeast fitness was 0.626.
For the variant U3G C24G C49U G58A G63A, the yeast fitness was not above 0.5.
As for U7C C11G G18A G44U A65C, the figure is not above 0.5.
As for A36C G67C, the figure is 0.537; as for C5G A43U G48C, 0.602; as for G44A A70C, 0.837.
Then A15C C24A C46A A57C A69U, with not above 0.5.
With U26C U32A C34U G38C G51A A57C A65C, the yeast fitness was not above 0.5.
Then C4U A40G C60G, with 0.544; and C55U G63C, with 0.567; and A15C G39C, with 0.638.
As for U13C C30A G38A C55A A65C, the figure is not above 0.5; as for G25A C60G, 0.718.
As for G23A C29G G68C, the figure is not above 0.5; as for U16A U28A C60G C61A G63A, not above 0.5; as for U3C G17A C60A C66U, not above 0.5.
With C27A U47A G56C, the yeast fitness is 0.694.
Take U35A A70G: the yeast fitness turned out to be 0.588.
As for U35A A70C, the yeast fitness is 0.769.
As for A20G C46A C61G, the figure is not above 0.5; as for C30A C55U, 0.686.
Then C4U G10A C34G A40G U64C, with not above 0.5.
Then G12A C27G A36U, with 0.599; and U2A G6C G52A, with not above 0.5; and A21C G23C G52C A65C, with not above 0.5.
A21G C31G A70G: the yeast fitness amounted to 0.787.
In the case of C33G A42G C49U G67A, the yeast fitness is not above 0.5.
For the variant C5G G10A G52A, the yeast fitness amounted to 0.741.
Then C24G U64A, with 0.631; and G9A C30A A45C C49A, with 0.651.
Then U35A U54G, with not above 0.5; and A14U C24G A36G G68U, with not above 0.5; and G23A C30G C55U G63A, with 0.582.
Then C5U C11U C24G C61U C62G A65C, with not above 0.5; and U32C U53A, with 0.691.
As for G18A C30U, the yeast fitness came out at 0.709.
Then A20G C24G, with 0.575; and C34U C60G A70C, with not above 0.5; and U2C U16A A70C, with 0.676.
Take U7G A14U U19A C22U: the yeast fitness is not above 0.5.
As for C5G A36G A40C, the figure is 0.683; as for A43G A45C, 0.901; as for C5G G9C, 0.696.
With C27G C49A A57U, the yeast fitness was not above 0.5.
As for A14U C30U A37G A70G, the figure is not above 0.5.
As for U7C U28A, the figure is 0.845; as for U26A G41A C66A, not above 0.5.
Turning to G51C A65C, the yeast fitness worked out at 0.71.
Regarding G10C C11A A37C C49G C62U, the yeast fitness is not above 0.5.
Turning to C24U C30U A40C G68C, the yeast fitness is 0.545.
As for C4G A21G A45U C49U C60A, the yeast fitness is not above 0.5.
As for U19A A43G, the figure is 0.867; as for C5U A43U C49U C61U, not above 0.5; as for U26A U28A C31U G51A, not above 0.5.
Turning to C11U C62G A69U, the yeast fitness was found to be 0.578.
Take U13C A65U: the yeast fitness is 1.02.
